Source: PubChem BioAssay
Sampled rows, rich in hits. Any-hit rate of the full collection: about 9.5%.
D1 mod: allosterically modulates the human D1 dopamine receptor; P21728; HEK293 D1, CRE-luciferase, dopamine EC30 potentiation; actives deviate in either direction; B-score at 10 µM; actives 5.9% (n = 58,000); AID 641;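 active means luminescence count or its row- and column-corrected plate score outside the 99.7% band of the plate's sample wells, on either side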
M1 antagonist: M1 muscarinic receptor (rat) antagonism. B-score at 10 µM. actives 3.4% (n = 64,000). P08482. AID 628. CHO-M1 cells, Fluo-4 calcium, ACh EC80 antagonist mode; stronger effect = lower value;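 active means calcium fluorescence response, raw or row-and-column corrected B-score, differing from the plate sample mean either way at a set confidence level, mostly lower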
Target sequence (P08482 whole entry, looked up): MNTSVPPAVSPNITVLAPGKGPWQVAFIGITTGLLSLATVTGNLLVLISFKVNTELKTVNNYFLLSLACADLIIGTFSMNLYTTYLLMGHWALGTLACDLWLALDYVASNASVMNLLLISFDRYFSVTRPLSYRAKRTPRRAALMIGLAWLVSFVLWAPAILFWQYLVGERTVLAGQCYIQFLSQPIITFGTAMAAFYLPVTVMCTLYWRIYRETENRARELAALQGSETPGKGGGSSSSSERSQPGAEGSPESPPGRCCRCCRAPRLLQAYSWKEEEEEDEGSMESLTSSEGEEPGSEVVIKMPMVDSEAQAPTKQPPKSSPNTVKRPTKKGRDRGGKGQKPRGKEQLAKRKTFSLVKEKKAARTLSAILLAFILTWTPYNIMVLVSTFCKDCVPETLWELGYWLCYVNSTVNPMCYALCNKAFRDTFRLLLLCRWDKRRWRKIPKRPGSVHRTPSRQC
M1 agonist: M1 muscarinic receptor agonism | CHO-M1 cells, Fluo-4 calcium fluorescence, agonist mode; stronger effect = higher value | B-score at 10 µM | actives 3% (n = 64,000) | AID 626;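 active means fluorescence rise, raw or as B-score row- and column-corrected plate score, outside the 99.7% band of its plate's samples, either direction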
HEK293 NFkB inh: inhibitors of the PMA/ionomycin-induced NF-kB reporter in HEK293 cells | actives 0.21% (n = 62,000) | AID 465 | inhibition, % at 3 µM | HEK-293 NF-kB luciferase reporter, luminescence;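 active means inhibition above the mean of all tested compounds plus 3 SD, cut at about 40% in these data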;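 further: 0% = stimulated DMSO wells and 100% = 10 µM reference inhibitor 5653914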
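Signal: luciferase luminescence; Material: HEK-293 cells with stable firefly luciferase reporter driven by four HIV NF-kB elements; Probe or stimulus: PMA with ionomycin; Replication: tested once; Times: 1 h compound pretreatment, then 16 h stimulation at 37 °C, 5% CO2; Benchmarks: DMSO and 10 µM reference inhibitor; Evaluation: per-plate % inhibition versus controls.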
Jurkat tox 60K: cytotoxic compounds reducing Jurkat cell viability; AID 463; inhibition, % at 4 µM; actives 1.2% (n = 56,000); Jurkat E6.1 viability, ATP luminescence, 48 h;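 active means inhibition above the mean inhibition of all tested compounds plus 3 SD, cut at about 28% in these data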
mHtt clearance: mutant huntingtin protein clearance; inhibition, % at 1.5 µM; actives 0.42% (n = 47,000); AID 853; HeLa Exon1htt(103Q)mCFP, aggregate imaging; zero = plate's median compound well;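 active means inhibition of aggregate fluorescence above about 70%, also judged a hit by eye on the cell image, limit read from the data, passing the limit was not always enough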;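 further: cells exposed to compound for three days before fixation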
* = called active by the depositor; · = not tested or not shown.

SMILES	D1 mod	M1 antagonist	M1 agonist	HEK293 NFkB inh	Jurkat tox 60K	mHtt clearance
COc1cccc(C2CC(=O)Nc3cc4c(cc32)OCCO4)c1OC(C)C (centres undefined)	1.3	0.37	-0.017	10	10	·
CCC(C)Sc1nc2c(cnn2-c2ccc(C)cc2)c(=O)[nH]1 (centres undefined)	·	-0.74	-1.8	19	-13	-7
CCOC(=O)c1sc(NC(C)=O)c(C(=O)OCC)c1C	·	0.052	1.8	4	4	-36
COc1cccc(NC(=O)CSc2nc3c(c(-c4ccco4)c2C#N)CCCC3)c1	-0.77	0.26	-2.6*	-1	-4	·
COc1cc(C(=O)Nc2ccc(S(=O)(=O)Nc3cc(C)on3)cc2)cc(OC)c1OC	-0.57	0.2	-0.0099	8	3	·
CC(C)C1N(S(=O)(=O)c2ccccc2)CCN1S(=O)(=O)c1ccccc1	-0.18	0.64	0.027	15	6	·
CCn1c(SCC(=O)N2CCc3ccccc32)nc2c(c1=O)SC(C)C2 (centres undefined)	0.092	0.13	-0.0046	-1	-3	·
CCC1CCCCN1S(=O)(=O)c1ccc(C(=O)Nc2nnc(-c3cccs3)o2)cc1 (centres undefined)	-2	0.15	-1.4	34	82*	·
O=S(=O)(NC1CCCCC1NCc1ccco1)c1ccc(Cl)cc1 (centres undefined)	-2.3*	-0.86	-0.32	2	-4	·
O=c1/c(=C/c2ccccn2)sc2nc3ccccc3n12	-3.8*	-0.49	0.25	-42	-2	12
Cc1ccc(S(=O)(=O)N(C)Cc2ccc(-c3nnc4n3CCC4)cc2)cc1	0.21	2.6*	0.57	16	6	26
CSC1=Nc2sc3c(c2C2=NCCN12)CCCC3	0.13	-11*	0.13	16	8	·
Cn1c(=O)c2c(nc(CN3CCN(c4ccc(F)cc4)CC3)n2Cc2ccccc2F)n(C)c1=O	2.1	-0.42	-0.38	14	-2	·
NC(=O)c1ccsc1NC(=O)CSc1ccccc1F	-3.5*	0.58	-0.82	-10	8	-16
CC(C)OC(=O)CSc1nnc(-c2ccco2)n1N	-3.1*	-0.0087	-0.23	2	5	1
O=C(NCc1ccccn1)C1CCN(S(=O)(=O)c2cccs2)CC1	0.18	-0.53	-0.71	11	-3	5
COc1ccc(C2C3=C(CCCC3=O)Nc3nc(-c4cc(OC)c(OC)c(OC)c4)nn32)cc1OC (centres undefined)	-3*	-1.5	1.5	1	7	·
C/C(Cl)=C/Cn1c(SCC(C)C)nc2c1c(=O)[nH]c(=O)n2C	14*	-0.13	-0.38	14	-1	·
Cc1ccc(C)c(C(=O)COC(=O)c2ccc(Br)o2)c1	0.36	2.2*	-0.021	2	-1	·
CN(CC1CCCO1)S(=O)(=O)c1ccc(C(=O)Nc2nc3cc4c(cc3s2)OCO4)cc1 (centres undefined)	-4.4*	-1.3	-0.46	18	18	·
COC(=O)CC/C(O)=C1\C(=O)CC(C)(C)CC1=Nc1ccccc1OC	·	·	·	·	·	29
CCn1c(=S)sc2nc(C)sc21	13*	0.19	0.05	9	-1	·
CCCCOc1ccc(NC(=O)C2CC=CCC2C(=O)O)cc1 (centres undefined)	-2.6*	0.038	4.7	-10	-4	·
CCCCN1Cc2cc(C(=O)c3cc(F)ccc3O)cnc2NC1=O	0.3	-0.28	-0.19	7	-1	·
COc1ccc(CN(C(=O)CSc2nnc(-c3ccc(F)cc3)o2)c2ccc(F)cc2)cc1	0.24	0.019	0.36	20	-5	·
SMILES	D1 mod	M1 antagonist	M1 agonist	HEK293 NFkB inh	Jurkat tox 60K	mHtt clearance
Cc1ccc2oc(=O)c3cnn(CC(=O)N4CCN(c5ccccc5)CC4)c3c2c1	·	·	·	·	·	-133
COc1ccc(OCc2cccc(C(=O)O)c2)cc1	-11*	0.092	-0.025	94*	12	·
CN(C)c1oc(-c2ccccc2)nc1C#N	·	·	·	·	·	-29
CC1(C)CC(=O)C=C(NCc2ccc(Cl)c(Cl)c2)C1	·	·	·	·	·	8
Cc1ccccc1-c1cc2c(nn1)-c1ccccc1C2=O	·	·	·	·	·	69
CN1[C@@H](CC(=O)c2ccccc2)CCC[C@H]1C[C@H](O)c1ccccc1	-2.1	-8.4*	34*	·	·	·
CN1C(=S)SC(C)(C)C1(C)NO (centres undefined)	0.0031	-0.048	-0.08	14	15	-2
CC1CN(c2nc3ccccc3nc2C(C#N)C(=O)NCc2ccc3c(c2)OCO3)CC(C)O1 (centres undefined)	0.28	-0.54	9.8*	7	-2	64
COc1ccc(Cn2nnnc2C(c2ccccc2)N2CCN(C3CCCC3)CC2)cc1 (centres undefined)	0.0051	1.9*	0.55	0	4	·
COc1cccc(NC(=O)CCSc2nnc3scc(-c4ccccc4)n23)c1	4.4*	-0.051	-0.11	13	·	·
CCN(CC)C(=O)C(C)OC(=O)COc1ccc(Cl)cc1C (centres undefined)	-0.31	1.9*	-0.37	2	7	17
Cn1cnnc1SCc1cccc(Br)c1	·	·	·	·	·	-50
CCCCCCn1c(N2CCN(c3cccc(Cl)c3)CC2)nc2c1c(=O)[nH]c(=O)n2C	2.1	·	·	21	4	·
CCCC(=O)Nc1nc2ccc(S(=O)(=O)N3CCCCC3)cc2s1	1.3	1.4	-0.048	27	79*	·
COCCn1c(SCC(=O)OC(C)C)nnc1-c1ccccc1	1.7	0.78	1	11	-4	-52
CC(=O)c1ccc(-c2nc3c4ccccc4ccn3c2C(C)=O)o1	1.5	-0.0095	-1	89*	1	-8
Clc1ccc(C2=Nn3c(nnc3-c3n[nH]c4c3CCC4)SC2)cc1	-1.1	0.17	0.48	38	92*	·
CC(=O)c1sc(NC(=O)c2ccccc2F)nc1C	-5.1*	0.044	-0.0023	-65	8	·
CCN(CC)CCOCCOc1cc(C)c(Cl)c(C)c1	·	·	·	·	·	-23
O=S(=O)(/C=C/c1ccccc1)Nc1ccc2c(c1)OCO2	·	-0.72	-1.1	·	·	·
O=S(=O)(c1ccc(Oc2ccc(S(=O)(=O)N3CCOCC3)cc2)cc1)N1CCOCC1	-1.2	-0.3	0.59	6	6	·
CCOc1ccc(NS(=O)(=O)c2ccc3[nH]cc(C(=O)NCC4CCCO4)c(=O)c3c2)cc1 (centres undefined)	-0.53	-0.74	0.84	12	1	-18
c1ccc(SCc2nc(-c3ccncc3)no2)cc1	-0.091	0.8	-0.023	-6	2	5
O=c1c2cc(N3CCOCC3)ccc2[nH]c(=S)n1CCCN1CCN(c2ccccc2F)CC1	-6.7*	0.22	-0.74	6	·	·
CCS(=O)(=O)c1ccc2oc(Nc3ccccc3C)nc2c1	0.035	0.3	0.29	-32	8	4
COC(=O)c1[nH]c2c(c1C)C(=O)CC(c1cc(OC)ccc1OC)C2 (centres undefined)	-0.21	-0.13	-0.14	11	82*	·
Cc1cccc(Cn2c(=O)n(CCCC(=O)NCc3ccco3)c(=O)c3ccccc32)c1	0.85	0.036	0.92	16	71*	·
Cn1c(C(C#N)C2=C(Cl)C(=O)N(c3ccccc3)C2=O)nc2ccccc21 (centres undefined)	-0.89	-0.52	0.63	8	6	·
